Converted amounts (≈) assume the structure as drawn.
Key:
[1] = AUC (0 to infinity) in fasted human at 900 mg, po administered as single dose; format: ADME, organism-based; parameters: dose 900 mg, route oral, time infinity; details: plasma
Outline: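 Single-dose, three-period Latin-square crossover in 12 healthy volunteers (6 of each gender). Each received single oral 300, 600 and 900 mg doses under fasting conditions, with a 1-week washout between doses. PK parameters, including AUC0−inf, came from a noncompartmental model.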

[2] = Cmax in human at 800 mg, po administered as single dose with meal measured on day 1; format: ADME, organism-based; parameters: dose 800 mg, route oral; details: in vivo
Outline: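 Randomized, double-blind, placebo-controlled multiple-dose study in 32 healthy subjects, half male and half female. Each dose was taken with a meal, at 600 or 800 mg, 28 doses over 15 days. A single dose on days 1 and 15 gave full PK; BID (Q12h) dosing ran on days 2–14.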

[3] = tested on: Rattus norvegicus; experiment: Toxicity in female rat assessed as effect on neutrophil count at 20 mg/kg/day, po bid administered for 4 weeks (reference value: 22.4%); format: organism-based; parameters: route oral; details: in vivo, 672 h
[4] = tested on: Rattus norvegicus; experiment: Toxicity in female rat assessed as effect on hemoglobin level at 200 to 300 mg/kg/day, po bid administered for 4 weeks (reference value: 141.8 g/L); format: organism-based; parameters: route oral; details: in vivo, 672 h
[5] = target: MAO-A (Homo sapiens, UniProt P21397); experiment: Ratio of compound IC50 to linezolid IC50 for human recombinant MAO-A by luciferin-based luminescence assay; format: ADME; details: read-out: Ratio IC50
[6] = target: Cytochrome P450 2E1 (Homo sapiens, UniProt P05181); experiment: Inhibition of CYP2E1 (unknown origin); format: ADME
[7] = Cmax in fasted human at 300 mg, po administered as single dose; format: ADME, organism-based; parameters: dose 300 mg, route oral; details: in vivo
Outline: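 Healthy volunteers (12; six of each sex) in a three-period Latin-square crossover. Each received single oral doses of 300, 600 and 900 mg under fasting conditions, with a 1-week washout between doses. Parameters from a noncompartmental model.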

[8] = Tmax in fasted human at 300 mg, po administered as single dose; format: ADME, organism-based; details: in vivo
Outline: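 Randomized single-dose, three-period Latin-square crossover in 12 healthy volunteers (six per gender), fasting. Single oral doses of 300, 600 and 900 mg were separated by a 1-week washout. PK parameters were derived by noncompartmental analysis.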

[9] = tested on: Streptococcus pneumoniae; experiment: Bactericidal activity against penicillin-resistant Streptococcus pneumoniae; format: functional
[10] = tested on: Streptococcus agalactiae; experiment: Antibacterial activity against Streptococcus agalactiae; format: functional
[11] = tested on: Streptococcus pneumoniae; experiment: Antibacterial activity against Streptococcus pneumoniae assessed as time required for growth inhibition; format: functional
[12] = tested on: Staphylococcus aureus; experiment: Antibacterial activity against Staphylococcus aureus measured after 2 serial passages; format: functional
[13] = tested on: Staphylococcus aureus; experiment: Antibacterial activity against Staphylococcus aureus measured after 5 serial passages; format: functional
[14] = tested on: Staphylococcus aureus; experiment: Antibacterial activity against Staphylococcus aureus measured after 7 serial passages; format: functional
[15] = tested on: Enterococcus faecalis; experiment: Antibacterial activity against vancomycin-sensitive Enterococcus faecalis ATCC 29212; format: functional
[16] = tested on: Enterococcus faecalis; experiment: Antibacterial activity against vancomycin-resistant Enterococcus faecalis isolate EFL 4041; format: functional
[17] = tested on: Rattus norvegicus; experiment: Acute toxicity in rat administered as single dose; format: organism-based; details: in vivo
[18] = tested on: Staphylococcus aureus; experiment: Antibacterial activity against methicillin-sensitive Staphylococcus aureus ATCC 29213 in mouse thigh infection model assessed as reduction of log10 CFU per thigh at 20 mg/kg, po; format: functional
Outline: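 Mouse thigh infection with S. aureus ATCC29213 (MSSA), 10 animals per dosing group. Oral doses were 5, 10, 20, 40 and 80 mg/kg. The read-out was log CFU per thigh after treatment, and the reduction (ΔLogCFU/thigh) was reported.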

[19] = tested on: Staphylococcus aureus; experiment: Antibacterial activity against methicillin-resistant Staphylococcus aureus isolate 0605 in po dosed mouse thigh infection model; format: functional, organism-based; details: Thigh muscle
[20] = tested on: Canis familiaris; experiment: Dose normalized AUC (0 to t) in po dosed dog; format: ADME, organism-based, Canis lupus familiaris; details: in vivo
[21] = Half life in po dosed mouse; format: ADME, organism-based; details: in vivo
[22] = Half life in po dosed dog; format: ADME, organism-based, Canis lupus familiaris; details: in vivo
[23] = Oral bioavailability in mouse; format: ADME, organism-based; details: in vivo
[24] = Tmax in female rat at 15 mg/kg, po; format: ADME, organism-based; parameters: dose 15 mg/kg, route oral; details: in vivo
Outline: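 Male and female rats received single oral doses of 5, 15 or 45 mg/kg, with 5 mg/kg iv as a reference arm. Tmax was read from the plasma concentration–time profile for each gender.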

[25] = Cmax in male rat at 5 mg/kg, po; format: ADME, organism-based; parameters: dose 5 mg/kg, route oral; details: in vivo
[26] = Cmax in male rat at 15 mg/kg, po; format: ADME, organism-based; parameters: dose 15 mg/kg, route oral; details: in vivo
[27] = Cmax in female rat at 15 mg/kg, po; format: ADME, organism-based; parameters: dose 15 mg/kg, route oral; details: in vivo
[28] = Half life in female rat at 5 mg/kg, po; format: ADME, organism-based; parameters: dose 5 mg/kg, route oral; details: in vivo
[29] = AUC (0 to t) in female rat at 15 mg/kg, po; format: ADME, organism-based; parameters: dose 15 mg/kg, route oral; details: plasma
Outline: (§1)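 Rat PK by gender, with single oral doses of 5, 15 and 45 mg/kg and an iv dose of 5 mg/kg. Tmax, Cmax, T1/2 and AUC0−t were reported per gender.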

[30] = AUC (0 to t) in male rat at 45 mg/kg, po; format: ADME, organism-based; parameters: dose 45 mg/kg, route oral; details: plasma; outline: as §1
[31] = AUC (0 to t) in female rat at 45 mg/kg, po; format: ADME, organism-based; parameters: dose 45 mg/kg, route oral; details: plasma; outline: as §1

Sequence of Cytochrome P450 2E1 (P05181 whole entry): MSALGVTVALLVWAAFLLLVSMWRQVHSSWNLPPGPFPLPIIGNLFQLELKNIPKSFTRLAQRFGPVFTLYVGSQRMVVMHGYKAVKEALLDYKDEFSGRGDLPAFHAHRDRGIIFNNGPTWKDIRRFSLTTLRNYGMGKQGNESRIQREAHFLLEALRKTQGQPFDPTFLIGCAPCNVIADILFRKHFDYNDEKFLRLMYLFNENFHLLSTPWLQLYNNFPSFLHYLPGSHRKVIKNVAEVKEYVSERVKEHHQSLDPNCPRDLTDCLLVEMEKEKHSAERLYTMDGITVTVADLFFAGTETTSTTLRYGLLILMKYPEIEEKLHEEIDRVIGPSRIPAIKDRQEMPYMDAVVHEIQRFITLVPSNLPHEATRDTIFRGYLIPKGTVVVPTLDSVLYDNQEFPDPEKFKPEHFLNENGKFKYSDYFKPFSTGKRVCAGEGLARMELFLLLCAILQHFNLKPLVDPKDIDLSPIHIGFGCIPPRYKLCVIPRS
Sequence of MAO-A (P21397 whole entry): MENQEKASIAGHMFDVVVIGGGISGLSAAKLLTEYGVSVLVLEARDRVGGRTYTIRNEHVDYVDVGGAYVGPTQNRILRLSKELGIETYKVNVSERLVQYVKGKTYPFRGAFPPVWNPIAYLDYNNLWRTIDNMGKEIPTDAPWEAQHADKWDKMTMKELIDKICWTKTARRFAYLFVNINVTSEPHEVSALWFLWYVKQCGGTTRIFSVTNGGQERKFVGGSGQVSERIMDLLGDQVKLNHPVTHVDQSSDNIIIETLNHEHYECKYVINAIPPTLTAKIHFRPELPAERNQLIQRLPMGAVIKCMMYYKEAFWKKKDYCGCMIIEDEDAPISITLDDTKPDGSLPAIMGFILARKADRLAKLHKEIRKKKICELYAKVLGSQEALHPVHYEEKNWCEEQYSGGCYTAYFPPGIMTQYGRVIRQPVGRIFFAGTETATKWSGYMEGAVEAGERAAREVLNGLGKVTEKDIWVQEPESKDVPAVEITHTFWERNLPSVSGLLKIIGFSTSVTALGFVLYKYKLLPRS

## O=C1C=CN(c2c(F)cc(N3C[C@H](CNc4ccon4)OC3=O)c(F)c2F)CC1 [CONTEZOLID]
[1]
  AUC(0-inf): 59200 ng·h/mL
[2]
  Cmax: 27800 ng/mL
[3]
  Activity: 15.4%
[4]
  Activity: 117.6 g/L
[5]
  selectivity ratio: 3
[6]
  IC50: 9.6 µM
[7]
  Cmax: 8070 ng/mL
[8]
  Tmax: 1.25 h
[9]
  MIC50: 0.5 µg/mL (≈ 1.22 µM)
  MIC90: 0.5 µg/mL (≈ 1.22 µM)
[10]
  MIC50: 1 µg/mL (≈ 2.45 µM)
  MIC90: 1 µg/mL (≈ 2.45 µM)
[11]
  Time: 1.8 h
[12]
  MIC: 2 µg/mL (≈ 4.9 µM)
[13]
  MIC: 2 µg/mL (≈ 4.9 µM)
[14]
  MIC: 2 µg/mL (≈ 4.9 µM)
[15]
  MIC: 1 µg/mL (≈ 2.45 µM)
[16]
  MIC: 1 µg/mL (≈ 2.45 µM)
[17]
  Activity: 5000 mg/kg
[18]
  deltalog10CFU: 3.33
[19]
  Activity: Dose-dependent effect
[20]
  AUCt/dose: 1664 ng·h/mL/mg/kg
[21]
  half-life: 1 h
[22]
  half-life: 3 h
[23]
  bioavailability: 69%
[24]
  Tmax: 1.17 h
[25]
  Cmax: 4600 ng/mL
[26]
  Cmax: 10700 ng/mL
[27]
  Cmax: 17200 ng/mL
[28]
  half-life: 2.07 h
[29]
  AUC(0-t): 64700 ng·h/mL
[30]
  AUC(0-t): 93800 ng·h/mL
[31]
  AUC(0-t): 230000 ng·h/mL

From ChEMBL document CHEMBL3286113, “New potent antibacterial oxazolidinone (MRX-I) with an improved class safety profile” (J Med Chem, 2014)
